Among the data in ChEMBL document CHEMBL4680084, “New β-Lactam Derivatives Modulate Cell Adhesion and Signaling Mediated by RGD-Binding and Leukocyte Integrins” (J Med Chem, 2016) are IC50, Activity and EC50 values, retold here.

Calls of active or inactive are those of the source. The rule behind the calls is not given here.

Data set [1] addresses T1, Integrin alpha-V/beta-6 (Homo sapiens, UniProt P06756+P18564). Put plainly: Inhibition of fibronectin binding to alphaVbeta6 isolated form human HT-29 cells incubated for 1 hr by […] competitive solid-phase binding assay. The format is tissue-based.
Data set [2] addresses Integrin alpha-L/beta-2 (LFA-1) (Homo sapiens, UniProt P05107+P20701). The data set can be described thus: Antagonist activity at alphaLbeta2 in human Jurkat E6.1 cells assessed as reduction in cell adhesion to ICAM1 pre-incubated for 30 mins before ICAM1 and further incubated for 30 mins by […]. The class given is cell-based. In outline: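 Jurkat E6.1 cells labelled with CellTracker green CMFDA (12.5 µM, 30 min, 37 °C), washed, then pre-incubated 30 min at 37 °C with compound or methanol. Plated at 500,000/well on VCAM-1 (α4β1) or ICAM-1 (αLβ2) coated wells (5 µg/mL) for 30 min at 37 °C. Cells lysed in 0.5% Triton X-100; fluorescence read Ex485/Em535. Quadruplicate, at least three repeats.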

Another data set deals with K562. Put plainly: Toxicity in human K562 cells assessed as induction of cell necrosis and/or apoptosis incubated for 3 hrs by annexin V-PE and 7-AAD staining based by flow cytometry. Particulars: k562, 3 h. In outline:
(§1)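 After 3 h incubation, cells resuspended in complete medium and stained with annexin V-PE/7-AAD reagent for 20 min at room temperature in the dark. Flow cytometry sorted cells into viable, early apoptotic and late apoptotic/necrotic populations.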

The target of data set [3] is T2, Integrin alpha-5/beta-1 (Homo sapiens, UniProt P05556+P08648). The data set can be described thus: Agonist activity at alpha5beta1 in human K562 cells assessed as increase in cell adhesion to fibronectin pre-incubated for 30 mins and further incubated for 1 hr by nitrophenyl-N-acetyl-beta-D-glucosaminide substrate based chromogenic assay. Particulars: filed as agonist, time 90.0 min. In outline: (§2)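 Compound or methanol vehicle pre-incubated with cells for 30 min at room temperature. Cells then plated on wells coated overnight at 4 °C with fibronectin 10 µg/mL (SK-MEL-24, K562, HT-29) or fibrinogen 10 µg/mL (MCF7, HEL). Seeding was 50,000 cells/well, or 100000 for HEL. Adhesion ran 1 h at room temperature. Wells washed with 1% BSA/PBS. Adherent cells read by hexosaminidase substrate, absorbance 405 nm. Quadruplicate, at least three repeats.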

The target in data set [4] is T3, Integrin alpha-IIb/beta-3 (Homo sapiens, UniProt P05106+P08514). The data set can be described thus: Agonist activity at alpha2bbeta3 in human HEL cells assessed as increase in cell adhesion to fibrinogen pre-incubated for 30 mins before fibrinogen and further incubated for 1 hr by nitrophenyl-N-acetyl-beta-D-glucosaminide substrate based chromogenic assay. Put shortly: (§3)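 Compound or methanol vehicle pre-incubated with cells for 30 min at room temperature. Cells then plated on wells coated overnight at 4 °C with fibronectin 10 µg/mL (SK-MEL-24, K562, HT-29) or fibrinogen 10 µg/mL (MCF7, HEL). Seeding was 50,000 cells/well, or 100000 for HEL. Adhesion ran 1 h at room temperature. Wells washed with 1% BSA/PBS. Quadruplicate, at least three repeats.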

For data set [5], the target named is T4, Integrin alpha-V/beta-3 (Homo sapiens, UniProt P05106+P06756). The data set can be described thus: Inhibition of fibronectin binding to human recombinant alphaVbeta3 expressed in HEK293 cells incubated for 1 hr by […] competitive solid-phase binding assay. The class given is cell-based.
The target of the next data set is Integrin alpha-4/beta-1 (Homo sapiens, UniProt P05556+P13612). Put plainly: Antagonist activity at alpha4beta1 in human Jurkat E6.1 cells assessed as reduction in cell adhesion to VCAM1 pre-incubated for 30 mins before VCAM1 and further incubated for 30 mins by […]. The class given is cell-based.
The subject of another data set is SK-MEL-24. The data set can be described thus: Toxicity in human SK-MEL-24 cells assessed as induction of cell necrosis and/or apoptosis incubated for 3 hrs by annexin V-PE and 7-AAD staining based by flow cytometry. Particulars: sk-mel-24, 3 h. In outline:
as §1

In another data set the test system is HEL. The data set can be described thus: Toxicity in human HEL cells assessed as induction of cell necrosis and/or apoptosis incubated for 3 hrs by annexin V-PE and 7-AAD staining based by flow cytometry. Put shortly:
as §1

Data set [6] deals with T2, Integrin alpha-5/beta-1. The data set can be described thus: Agonist activity at alpha5beta1 in human K562 cells assessed as assessed as increase in ERK1/2 phosphorylation at 1 to 100 nM by Western blot analysis. The format is cell-based. Particulars: filed as agonist, dose 1-100 nM.
The target in data set [7] is T5, Integrin alpha-V/beta-5 (Homo sapiens, UniProt P06756+P18084). Put plainly: Inhibition of fibrinogen binding to alphaVbeta5 isolated form human mCf7 cells incubated for 1 hr by […] competitive solid-phase binding assay.
Data set [8] has as its target T2, Integrin alpha-5/beta-1. Put plainly: Agonist activity at alpha5beta1 in human K562 cells assessed as increase in cell adhesion to fibronectin pre-incubated for 30 mins before fibronectin and further incubated for 1 hr by nitrophenyl-N-acetyl-beta-D-glucosaminide substrate based chromogenic assay. Put shortly:
as §2

For data set [9], the target named is T2, Integrin alpha-5/beta-1. The data set can be described thus: Inhibition of fibronectin binding to alpha5beta1 isolated from human K562 cells incubated for 1 hr by […] competitive solid-phase binding assay. The format is tissue-based. In outline: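 Plates coated overnight at 4 °C in carbonate buffer pH 9.6 with fibronectin 0.5 µg/mL (αvβ3, αvβ6, α5β1), fibrinogen 10 µg/mL (αIIbβ3, αvβ5) or ICAM-1 (αLβ2). Blocked 1 h in buffer containing Ca/Mg/Mn 1 mM each and 1% BSA. Purified integrin (3–10 µg/mL) incubated with compound (10⁻⁴–10⁻¹⁰ M) 1 h at room temperature. Bound integrin detected with primary antibody then AlexaFluor488 secondary, Ex485/Em535. Duplicate, at least three repeats.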

Data set [10] concerns the target T3, Integrin alpha-IIb/beta-3. The data set can be described thus: Agonist activity at alpha2bbeta3 in human K562 cells assessed as increase in cell adhesion to fibrinogen pre-incubated for 30 mins and further incubated for 1 hr in presence of alpha2bbeta3 antagonist Tirofiban by nitrophenyl-N-acetyl-beta-D-glucosaminide substrate based chromogenic assay. Particulars: time 90.0 min.

For a further data set, the system named is HT-29. Put plainly: Toxicity in human HT-29 cells assessed as induction of cell necrosis and/or apoptosis incubated for 3 hrs by annexin V-PE and 7-AAD staining based by flow cytometry. The conditions noted are these: ht-29, 3 h. In outline: as §1
In data set [11] the target is T3, Integrin alpha-IIb/beta-3. Put plainly: Antagonist activity at alpha2bbeta3 in human HEL cells assessed as reduction in cell adhesion to fibrinogen pre-incubated for 30 mins before fibrinogen and further incubated for 1 hr by nitrophenyl-N-acetyl-beta-D-glucosaminide substrate based chromogenic assay. Put shortly: as §3
Data set [12] has as its target T4, Integrin alpha-V/beta-3. Put plainly: Antagonist activity at alphaVbeta3 in human SK-MEL-24 cells assessed as reduction in cell adhesion to fibronectin pre-incubated for 30 mins before fibronectin and further incubated for 1 hr by nitrophenyl-N-acetyl-beta-D-glucosaminide substrate based chromogenic assay. In outline:
as §3

The test system of a further data set is MCF7. The data set can be described thus: Toxicity in human MCF7 cells assessed as induction of cell necrosis and/or apoptosis incubated for 3 hrs by annexin V-PE and 7-AAD staining based by flow cytometry. Particulars: mcf7, 3 h. In outline:
as §1

The target in data set [13] is T1, Integrin alpha-V/beta-6. The data set can be described thus: Antagonist activity at alphaVbeta6 in human HT-29 cells assessed as reduction in cell adhesion to fibronectin pre-incubated for 30 mins before fibronectin and further incubated for 1 hr by nitrophenyl-N-acetyl-beta-D-glucosaminide substrate based chromogenic assay. Put shortly: as §3
The target of data set [14] is T5, Integrin alpha-V/beta-5. Put plainly: Antagonist activity at alphaVbeta5 in human MCF7 cells assessed as reduction in cell adhesion to fibrinogen pre-incubated for 30 mins before fibrinogen and further incubated for 1 hr by nitrophenyl-N-acetyl-beta-D-glucosaminide substrate based chromogenic assay. In outline:
as §3

The target in data set [15] is T1, Integrin alpha-V/beta-6. The data set can be described thus: Agonist activity at alphaVbeta6 in human HT-29 cells assessed as increase in cell adhesion to fibronectin pre-incubated for 30 mins before fibronectin and further incubated for 1 hr by nitrophenyl-N-acetyl-beta-D-glucosaminide substrate based chromogenic assay. Put shortly:
as §2

Regarding `Nc1ccc(CNC(=O)N2C(=O)CC2CC(=O)O)cc1.O=C(O)C(F)(F)F` (stereo not drawn), the 50% inhibitory concentration (IC50) is greater than 1000 nM at Integrin alpha-V/beta-6 [1]; 0.39 nM in data set [2]; 9.9 nM at Integrin alpha-V/beta-3 [5]; 574 nM at Integrin alpha-4/beta-1; greater than 1000 nM at Integrin alpha-V/beta-5 [7]; 9.7 nM on Integrin alpha-5/beta-1 [9]. In addition, the IC50 is greater than 5000 nM in data set [11], 71.7 nM on Integrin alpha-V/beta-3 [12], greater than 5000 nM on Integrin alpha-V/beta-6 [13] and greater than 5000 nM on Integrin alpha-V/beta-5 [14]. Besides, the Activity result with K562 was “Non-Toxic”; at Integrin alpha-5/beta-1 [3], “Dose-dependent effect”; in the data set on SK-MEL-24, “Non-Toxic”; in the data set with HEL, “Non-Toxic”; in the data set on HT-29 it was “Non-Toxic”; in the data set on MCF7 it was “Non-Toxic”. For the same molecule, the EC50 was greater than 5000 nM in data set [4], 44.5 nM on Integrin alpha-5/beta-1 [8] and greater than 5000 nM on Integrin alpha-V/beta-6 [15]. Moreover, the outcome (at Integrin alpha-5/beta-1 [6]; in data set [10] (filed as agonist)) was Active.

With `Cc1ccccc1NC(=O)N1C(=O)CC1CC(=O)NCC(=O)O` (stereo not drawn), the IC50 at Integrin alpha-V/beta-6 [1] was greater than 1000 nM; in data set [2], greater than 5000 nM; at Integrin alpha-V/beta-3 [5], greater than 1000 nM; at Integrin alpha-4/beta-1 it was greater than 5000 nM; on Integrin alpha-V/beta-5 [7], greater than 1000 nM; at Integrin alpha-5/beta-1 [9] it was 52 nM. The IC50 (in data set [11]; on Integrin alpha-V/beta-3 [12]; at Integrin alpha-V/beta-6 [13]; on Integrin alpha-V/beta-5 [14]) was greater than 5000 nM in each case. Further, the Activity entry is “Non-Toxic” in the data set with K562; “Dose-dependent effect” on Integrin alpha-5/beta-1 [3]; “Non-Toxic” in the data set with SK-MEL-24; “Non-Toxic” in the data set on HEL; “Dose-dependent effect” on Integrin alpha-5/beta-1 [6]; “Non-Toxic” with HT-29. The Activity entry in the data set on MCF7 is “Non-Toxic”. The EC50 is greater than 5000 nM in [4], 9.9 nM on Integrin alpha-5/beta-1 [8] and greater than 5000 nM on Integrin alpha-V/beta-6 [15]. Besides, in [10] (filed as agonist), the outcome was Active.

As to `NCc1ccc(NC(=O)N2C(=O)CC2CC(=O)NCCC(=O)O)cc1.O=C(O)C(F)(F)F` (stereo not drawn), the concentration for half-maximal inhibition (IC50) is greater than 1000 nM at Integrin alpha-V/beta-6 [1]; greater than 5000 nM in data set [2]; greater than 1000 nM on Integrin alpha-V/beta-3 [5]; greater than 5000 nM on Integrin alpha-4/beta-1; greater than 1000 nM on Integrin alpha-V/beta-5 [7]; 5.5 nM at Integrin alpha-5/beta-1 [9]. Further, the IC50 in [11] is 1560 nM; at Integrin alpha-V/beta-3 [12], greater than 5000 nM; on Integrin alpha-V/beta-6 [13], greater than 5000 nM; at Integrin alpha-V/beta-5 [14] it was greater than 5000 nM. The Activity entry was “Non-Toxic” with K562; “Dose-dependent effect” on Integrin alpha-5/beta-1 [3]; “Non-Toxic” in the data set with SK-MEL-24; “Non-Toxic” in the data set with HEL; “Dose-dependent effect” at Integrin alpha-5/beta-1 [6]; “Non-Toxic” in the data set on HT-29. Moreover, in the data set on MCF7, the Activity result is recorded as “Non-Toxic”. The EC50 was 1560 nM in [4], 6.7 nM at Integrin alpha-5/beta-1 [8] and greater than 5000 nM on Integrin alpha-V/beta-6 [15]. The result in [10] was inactive.
